What was measured:
[1] = target: T1, Peroxisome proliferator-activated receptor alpha (Homo sapiens) (UniProt Q07869); experiment: Agonist activity at PPARalpha ligand binding domain expressed in human Hep G2 cells co-transfected with Gal4-DBD by luciferase reporter gene assay relative to Wy 14,643; assay type: cell-based; conditions: HepG2
T1 sequence (whole entry): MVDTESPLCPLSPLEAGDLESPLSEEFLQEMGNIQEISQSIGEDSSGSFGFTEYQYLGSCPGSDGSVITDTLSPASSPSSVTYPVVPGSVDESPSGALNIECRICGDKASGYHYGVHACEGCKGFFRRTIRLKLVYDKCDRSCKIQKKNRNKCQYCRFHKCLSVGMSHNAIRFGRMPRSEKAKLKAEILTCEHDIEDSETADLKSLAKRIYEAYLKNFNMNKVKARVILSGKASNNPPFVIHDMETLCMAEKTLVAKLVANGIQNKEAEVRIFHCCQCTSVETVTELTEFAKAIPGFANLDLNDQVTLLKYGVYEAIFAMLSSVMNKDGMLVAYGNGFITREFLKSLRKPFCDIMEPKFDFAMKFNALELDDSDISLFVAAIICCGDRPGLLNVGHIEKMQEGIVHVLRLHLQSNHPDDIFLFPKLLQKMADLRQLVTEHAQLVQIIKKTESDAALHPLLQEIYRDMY
How it was run: (§1)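 HepG2 cells received the Gal4-receptor LBD construct (50 ng), pGal4UAS-luciferase (100 ng) and pCMVβ (300 ng) by calcium phosphate coprecipitation for 4 h. They were then treated in serum-free DMEM/F-12 with ligand or 0.1% ethanol for 20 h. Luciferase was normalized to β-galactosidase, and efficacy was expressed as percent of the Wy 14,643 maximum (100%). Values are mean ± SEM of 3–5 experiments in triplicate.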

[2] = target: T2, Peroxisome proliferator-activated receptor alpha (Homo sapiens, UniProt Q07869); experiment: Agonist activity at PPARalpha ligand binding domain expressed in human Hep G2 cells co-transfected with Gal4-DBD by luciferase reporter gene assay; assay type: cell-based, HepG2
T2 sequence (Q07869 whole entry): T1 sequence (whole entry)
How it was run: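 Gal4-LBD fusion vector (50 ng) was co-transfected with pGal4UAS-luciferase (100 ng) and pCMVβ β-galactosidase normalizer (300 ng) into HepG2 cells by calcium phosphate for 4 h. Cells were washed, then given serum-free DMEM/F-12 with ligand or 0.1% ethanol vehicle for 20 h. Luciferase was normalized to β-galactosidase. EC50 came from concentration-response curves, mean ± SEM of 3–5 independent experiments in triplicate.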

[3] = target: T1, Peroxisome proliferator-activated receptor alpha (Homo sapiens); experiment: Agonist activity at human PPARalpha ligand binding domain expressed in human Hep G2 cells co-transfected with Gal4-DBD by luciferase reporter gene assay relative to Wy 14,643; assay type: cell-based; conditions: HepG2; how it was run: as §1
[4] = target: T3, Peroxisome proliferator-activated receptor alpha (Mus musculus) (UniProt P23204); experiment: Agonist activity at mouse PPARalpha ligand binding domain expressed in human Hep G2 cells co-transfected with Gal4-DBD by luciferase reporter gene assay relative to Wy 14,643; assay type: cell-based; conditions: HepG2; how it was run: as §1
T3 sequence (whole entry): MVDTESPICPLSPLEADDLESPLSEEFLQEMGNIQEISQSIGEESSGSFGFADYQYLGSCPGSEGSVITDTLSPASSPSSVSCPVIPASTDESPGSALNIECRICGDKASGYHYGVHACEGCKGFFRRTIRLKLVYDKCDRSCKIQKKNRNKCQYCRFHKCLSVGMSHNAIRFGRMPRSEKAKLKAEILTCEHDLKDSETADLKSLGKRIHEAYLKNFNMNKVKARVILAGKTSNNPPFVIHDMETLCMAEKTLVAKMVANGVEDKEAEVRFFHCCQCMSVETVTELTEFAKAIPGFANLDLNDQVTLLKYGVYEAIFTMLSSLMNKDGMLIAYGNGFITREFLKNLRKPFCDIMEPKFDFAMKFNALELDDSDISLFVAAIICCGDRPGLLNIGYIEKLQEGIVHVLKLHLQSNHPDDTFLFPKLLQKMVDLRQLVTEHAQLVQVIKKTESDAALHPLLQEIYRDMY

Efficacy [1]	EC50 [2]	Efficacy [3]	Efficacy [4]	Compound
107%	11 nM			O=C(O)[C@H](Cc1ccccc1)Oc1ccc(Cc2ccccc2)cc1
83%	150 nM			O=C(O)[C@H](Cc1ccccc1)Oc1ccc(CCc2ccccc2)cc1
		100%	100%	Cc1cccc(Nc2cc(Cl)nc(SCC(=O)O)n2)c1C

— ChEMBL document CHEMBL1151755, “Crystal structure of the peroxisome proliferator-activated receptor gamma (PPARgamma) ligand binding domain complexed with a novel partial agonist: a new region of the hydrophobic pocket could be exploited for drug design” (J Med Chem, 2008)
